# Columns and labels:
# [1] = system: BDL-induced liver fibrosis; experiment: Bile duct ligation; format: in vivo, mouse; conditions: for progression of established BDL-induced liver fibrosis: treatment started on day 6 after BDL; for gene expression of fibrosis markers collagen-1, Tgfβ1, αSma, Timp1: wild-type mice with BDL
# CB1R [2] = biological target: T1, CB1R (Mus musculus, UniProt P47746); experiment: [35S]GTPγS-binding assay; format: biochemical; conditions: no agonist
# [3] = Tissue distribution by LC-MS/MS after oral dosing; format: in vivo, mouse
# [4] = Plasma ALT and AST after 28-day chronic oral administration; format: in vivo, mouse; conditions: for plasma ALT / plasma AST: 28-day chronic oral
# Summary of the method: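 Mice received test compound by daily oral gavage. Blood was collected at sacrifice, and serum ALT and AST were measured on an automated clinical chemistry analyzer.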
# Caco-2 = Caco-2 permeability assay; format: in vitro ADME
# CB1R [5] = biological target: T1, CB1R; experiment: Brain CB1R occupancy by CB1R PET; format: in vivo; conditions: acute or chronic treatment, 3–30 mg/kg
# anxiety-like behavior = experiment: Elevated plus-maze test; format: in vivo, mouse
# CB1R [6] = biological target: T1, CB1R; experiment: Upper GI motility assay; format: in vivo
# iNOS = iNOS (Mus musculus, UniProt P29477); format: cell-based; conditions: for concentration range of concentration-dependent inhibition of iNOS activity: extracts of RAW 264.7 macrophages treated with LPS + γ-interferon
# Summary of the method: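 RAW 264.7 mouse macrophages (100,000 cells/well) primed 24 h with LPS (50 ng/ml) plus γ-interferon (10 ng/ml) to induce iNOS. Test compound was then added for 1 h. Activity was read with a fluorimetric cell-associated NOS detection kit per supplier's protocol. Diphenylene iodonium (1 mM) served as positive control. One-way ANOVA with Dunnett's test against LPS+γ-interferon control.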
# recombinant bovine eNOS = recombinant bovine eNOS (Bos taurus, UniProt P29473); experiment: Radioisotopic eNOS activity assay; format: biochemical; conditions: recombinant eNOS enzyme
# Summary of the method: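 Recombinant bovine eNOS was incubated with test compound. Activity was taken as the rate of conversion of [3H]L-arginine to [3H]L-citrulline, using a radioisotopic NOS assay kit per supplier's instructions. L-NNA (100 μM) served as positive control. One-way ANOVA with Dunnett's test.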
# [7] = Pharmacokinetics in Sprague-Dawley rats; format: in vivo, rat
# Pharmacokinetics in mice = format: in vivo, mouse; conditions: oral
# [8] = Liver microsomal stability assay; format: in vitro ADME; conditions: mouse, rat, or human liver microsomes, 1 hour at 37°C
# [9] = 2-strain Ames test for in vitro genotoxicity; conditions: up to 125 μg/ml
# hERG = hERG (Homo sapiens, UniProt Q12809); experiment: hERG K+ current inhibition; format: biochemical; conditions: read-out: IC50 for inhibition of the K+ current mediated by hERG; in vitro
# Chain of hERG (Q12809 whole entry): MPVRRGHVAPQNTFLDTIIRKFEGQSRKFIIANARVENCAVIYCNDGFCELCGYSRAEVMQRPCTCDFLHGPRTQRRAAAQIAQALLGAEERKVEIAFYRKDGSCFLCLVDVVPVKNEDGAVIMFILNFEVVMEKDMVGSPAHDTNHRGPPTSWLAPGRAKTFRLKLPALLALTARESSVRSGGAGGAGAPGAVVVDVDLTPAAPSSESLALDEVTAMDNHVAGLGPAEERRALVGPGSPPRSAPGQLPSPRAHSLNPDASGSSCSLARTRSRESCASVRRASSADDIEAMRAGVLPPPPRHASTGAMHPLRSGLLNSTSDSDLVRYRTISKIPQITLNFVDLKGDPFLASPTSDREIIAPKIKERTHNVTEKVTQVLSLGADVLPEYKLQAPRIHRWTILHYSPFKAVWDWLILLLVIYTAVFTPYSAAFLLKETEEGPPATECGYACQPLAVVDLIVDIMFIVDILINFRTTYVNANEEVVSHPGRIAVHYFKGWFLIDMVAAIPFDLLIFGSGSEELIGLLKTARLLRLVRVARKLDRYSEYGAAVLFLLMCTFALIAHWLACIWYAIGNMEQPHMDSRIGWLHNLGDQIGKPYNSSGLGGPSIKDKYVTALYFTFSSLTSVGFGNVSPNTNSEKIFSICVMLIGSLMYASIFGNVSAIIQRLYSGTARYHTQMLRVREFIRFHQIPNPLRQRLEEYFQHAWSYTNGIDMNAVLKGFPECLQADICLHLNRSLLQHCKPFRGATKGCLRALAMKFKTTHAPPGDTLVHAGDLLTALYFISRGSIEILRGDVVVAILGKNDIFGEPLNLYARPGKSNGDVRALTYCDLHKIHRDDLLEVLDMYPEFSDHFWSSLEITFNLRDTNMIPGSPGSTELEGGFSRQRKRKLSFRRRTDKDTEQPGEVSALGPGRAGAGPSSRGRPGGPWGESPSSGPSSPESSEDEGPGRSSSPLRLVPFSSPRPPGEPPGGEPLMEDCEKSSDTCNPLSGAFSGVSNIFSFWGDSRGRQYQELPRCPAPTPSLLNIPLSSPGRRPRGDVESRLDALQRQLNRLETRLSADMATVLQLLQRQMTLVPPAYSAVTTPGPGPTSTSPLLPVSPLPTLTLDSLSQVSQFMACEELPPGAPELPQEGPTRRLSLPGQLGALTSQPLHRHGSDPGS
# CB1R [10] = biological target: CB1R (Homo sapiens, UniProt P21554); experiment: Safety screen; format: binding; conditions: 1 μM
# Chain of CB1R (Homo sapiens, UniProt P21554) (P21554 whole entry): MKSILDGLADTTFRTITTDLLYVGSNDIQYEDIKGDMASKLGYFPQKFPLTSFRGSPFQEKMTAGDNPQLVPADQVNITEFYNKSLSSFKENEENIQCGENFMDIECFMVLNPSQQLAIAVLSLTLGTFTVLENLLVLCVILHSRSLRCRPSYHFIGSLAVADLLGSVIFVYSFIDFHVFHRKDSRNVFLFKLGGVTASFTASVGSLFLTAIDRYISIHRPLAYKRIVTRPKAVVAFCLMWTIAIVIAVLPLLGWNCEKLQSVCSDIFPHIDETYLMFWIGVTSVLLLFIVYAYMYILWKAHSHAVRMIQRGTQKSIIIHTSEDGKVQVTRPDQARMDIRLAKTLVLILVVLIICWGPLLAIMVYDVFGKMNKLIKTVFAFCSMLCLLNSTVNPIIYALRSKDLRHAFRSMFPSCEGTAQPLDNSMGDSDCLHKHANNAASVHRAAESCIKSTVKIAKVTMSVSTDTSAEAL
# κ opioid receptor = experiment: Safety screen; format: binding; conditions: 1 μM
# [11] = system: CCl4-induced liver fibrosis; experiment: CCl4-induced liver fibrosis; format: in vivo, mouse; conditions: 3 mg/kg/d for 4 weeks with CCl4 twice weekly
# CB2R = conditions: binding, CHO-K1 membranes
# T1 sequence (P47746 whole entry): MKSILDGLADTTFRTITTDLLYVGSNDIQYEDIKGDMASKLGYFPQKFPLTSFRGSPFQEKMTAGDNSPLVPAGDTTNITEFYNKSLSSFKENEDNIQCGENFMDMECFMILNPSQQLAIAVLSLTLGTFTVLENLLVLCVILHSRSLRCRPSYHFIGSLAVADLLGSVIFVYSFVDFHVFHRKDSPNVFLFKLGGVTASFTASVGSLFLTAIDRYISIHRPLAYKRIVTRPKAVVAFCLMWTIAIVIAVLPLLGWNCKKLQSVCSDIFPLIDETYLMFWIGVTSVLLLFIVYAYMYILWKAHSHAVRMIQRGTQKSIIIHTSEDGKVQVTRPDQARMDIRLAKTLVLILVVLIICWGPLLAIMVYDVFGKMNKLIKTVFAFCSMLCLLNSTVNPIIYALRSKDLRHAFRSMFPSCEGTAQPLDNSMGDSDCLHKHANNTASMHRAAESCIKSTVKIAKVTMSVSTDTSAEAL
compound,measurement,setting,value
"CC(=N)NCc1cccc(CN)c1 [1400W, reference compound]",progression of established BDL-induced liver fibrosis,[1]; 10 mg/kg daily,attenuated fibrosis to the same extent as rimonabant
C/C(N)=N\C(=N/S(=O)(=O)c1ccc(C(F)(F)F)cc1)N1C[C@H](c2ccccc2)C(c2ccc(Cl)cc2)=N1 [MRI-1867],GTPγS binding in the absence of an agonist (inverse agonism),CB1R [2],concentration-dependent decreases in GTPγS binding
same,unbound drug concentrations in the brain,"[3]; 10 times higher dose (30 mg/kg), acute or chronic oral, 1 hour after dose",0.9 to 1.2 nM
same,brain/plasma Cmax ratio,"[3]; acute or 28-day chronic oral administration, 3 mg/kg",~ 3%
same,brain concentration of unbound drug,"[3]; acute or chronic oral dosing, 3 mg/kg, 1 hour after dose",0.2 to 0.3 nM
same,brain penetrance and brain CB1R occupancy in mdr1α−/− mice,[3]; mdr1α−/− mice,marked increase
same,accumulation in the liver,[3]; oral dosing,accumulated highly in the liver
same,hepatotoxicity,[4]; 28-day chronic oral doses of 3 or 30 mg/kg,no hepatotoxicity
same,plasma ALT,[4]; 3 mg/kg,31.8 ± 4.8 U/l
same,plasma AST,[4]; 3 mg/kg,44.0 ± 6.1 U/l
same,plasma ALT,[4]; 30 mg/kg,26.2 ± 3.4 U/l
same,plasma AST,[4]; 30 mg/kg,36.2 ± 1.2 U/l
same,efflux ratio,Caco-2,2.5
same,displacement of a CB1R PET ligand in brain,CB1R [5],failed to cause significant displacement
same,anxiety-like behavior in the elevated plus maze,anxiety-like behavior; doses up to 30 mg/kg,did not induce anxiety-like behavior
same,reversal of inhibition of upper GI motility caused by CB1R agonist arachidonoyl 2-chloroethylamide,CB1R [6]; 10 mg/kg agonist,dose-dependently reversed
same,upper GI motility (inverse agonism),"CB1R [6]; oral doses of 3–10 mg/kg, control mice, no effect in CBr1−/− mice",significantly increased upper GI motility
same,concentration range of concentration-dependent inhibition of iNOS activity,iNOS,1 to 10 µM
same,effect on eNOS activity,recombinant bovine eNOS,unaffected
same,oral bioavailability,"[7]; AUC oral gavage versus intravenous, 3 mg/kg, Sprague-Dawley rats",81%
same,Plasma t1/2,"[7]; oral, rats",~ 4 hours
same,Plasma t1/2,Pharmacokinetics in mice,~ 4 hours
same,compound remaining unmetabolized,[8],46%–62%
same,Ames test genotoxicity,[9],negative
same,IC50,hERG,5.1 µM
same,displacement at CB1R,CB1R [10],93%
same,displacement at κ opioid receptor,κ opioid receptor,61%
same,BDL-induced increase in hepatic iNOS gene expression,[1]; 3 mg/kg/d oral,completely prevented
same,BDL-induced increase in hepatic iNOS protein (immunostaining),[1]; 3 mg/kg/d oral,completely prevented
same,"BDL-induced increase in iNOS function (hepatic iNOS enzyme activity, protein nitrosylation)",[1]; 3 mg/kg/d oral,completely prevented
same,"macrophage infiltration, hepatocyte apoptosis and elevated Ccl2 after BDL",[1]; 3 mg/kg/d oral,more effectively suppressed
same,BDL-induced fibrosis in cnr1−/− mice,"[1]; cnr1−/− mice, 3 mg/kg/d oral",further attenuated
same,progression of established BDL-induced liver fibrosis,[1]; 3 mg/kg/d oral,completely arrest the progression
same,"gene expression of fibrosis markers collagen-1, Tgfβ1, αSma, Timp1",[1]; 3 mg/kg/d oral,significantly reduced
same,BDL-induced ductular proliferation,"[1]; wild-type mice, 3 mg/kg/d oral",attenuated significantly more effectively
same,"CCl4-induced fibrosis (Sirius red, Hyp content, fibrogenic gene expression, iNOS protein)",[11],attenuated significantly more
same,selectivity for CB1R over CB2R,CB2R,> 500 fold
CC(=N)N [acetamidine],concentration range of concentration-dependent inhibition of iNOS activity,iNOS,1 to 10 µM
same,effect on eNOS activity,recombinant bovine eNOS,unaffected
"Cc1c(C(=O)NN2CCCCC2)nn(-c2ccc(Cl)cc2Cl)c1-c1ccc(Cl)cc1 [rimonabant, reference compound]",anxiety-like behavior in the elevated plus maze,anxiety-like behavior; 3 mg/kg,caused pronounced anxiety
same,inhibition of iNOS activity,iNOS; up to 100 μM,did not inhibit iNOS
same,effect on eNOS activity,recombinant bovine eNOS,Lack of effect
same,BDL-induced increase in hepatic iNOS gene expression,[1]; 3 mg/kg/d oral,only partially reduced
same,BDL-induced increase in hepatic iNOS protein (immunostaining),[1]; 3 mg/kg/d oral,did not affect
same,"BDL-induced increase in iNOS function (hepatic iNOS enzyme activity, protein nitrosylation)",[1]; 3 mg/kg/d oral,no significant effect
same,"gene expression of fibrosis markers collagen-1, Tgfβ1, αSma, Timp1",[1]; 3 mg/kg/d oral,significantly reduced

# Reference: PMC4979564 (JCI insight, 2016)
